Measurements from ChEMBL document CHEMBL1799937, “Streptothricin derivatives from Streptomyces sp. I08A 1776” (J Nat Prod, 2011).
Values after ≈ are worked out from the molar mass of the structure shown.

How the values were obtained:
Staphylococcus aureus = test: Antibacterial activity against Staphylococcus aureus ATCC 25923 after 24 hrs by broth dilution method; assay type: functional; settings: ATCC 25923, 24 h
Summary of the method: (§1)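 CLSI broth microdilution in Mueller-Hinton broth, with levofloxacin as positive control. Final inoculum was 1 × 10^5 cfu/mL. Compounds were tested at final concentrations from 128 to 0.125 μg/mL in 2-fold serial dilutions. Plates were incubated for 24 h at 37 °C. MIC was read as the lowest concentration giving no visible growth.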

Enterococcus faecalis = test: Antibacterial activity against Enterococcus faecalis ATCC 29212 after 24 hrs by broth dilution method; assay type: functional; settings: ATCC 29212, 24 h; summary of the method: as §1
Bacillus subtilis = test: Antibacterial activity against Bacillus subtilis ATCC 6633 after 24 hrs by broth dilution method; assay type: functional; settings: ATCC 6633, 24 h; summary of the method: as §1
[1] = tested on: Mycolicibacterium smegmatis; test: Antibacterial activity against Mycobacterium smegmatis MC2 155 after 24 hrs by broth dilution method; assay type: functional; settings: str. MC2 155, 24 h
Summary of the method: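 CLSI broth microdilution MIC. Medium: Middlebrook 7H9 broth. Serial 2-fold dilutions give final concentrations of 128 to 0.125 μg/mL. Final inoculum is 1 × 10^5 cfu/mL. Incubation is 24 h at 37 °C. MIC is the lowest concentration with no visible growth. Levofloxacin serves as positive control.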

[2] = tested on: Mycobacterium tuberculosis; test: Antibacterial activity against Mycobacterium tuberculosis H37Rv after 14 days by broth dilution method; assay type: functional; settings: 336 h
Summary of the method: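 Broth microdilution per CLSI in Middlebrook 7H9 broth. Compounds run at final 128 to 0.125 μg/mL (2-fold series) against an inoculum of 1 × 10^5 cfu/mL final. Plates incubated 14 days at 37 °C. Endpoint is the lowest concentration without visible growth. Levofloxacin is the positive control.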

Pseudomonas aeruginosa = test: Antibacterial activity against Pseudomonas aeruginosa ATCC 27853 after 24 hrs by broth dilution method; assay type: functional; settings: ATCC 27853, 24 h; summary of the method: as §1
Morganella morganii = test: Antibacterial activity against multidrug-resistant Morganella morganii 07-09 after 24 hrs by broth dilution method; assay type: functional; settings: 07-09, 24 h
Summary of the method: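 Mueller-Hinton broth microdilution following CLSI. Strains came from ATCC or clinical isolates. Final compound range 128 to 0.125 μg/mL by 2-fold dilution, inoculum 1 × 10^5 cfu/mL final. Incubated 24 h at 37 °C. MIC read as the lowest concentration showing no visible growth. Levofloxacin is the positive control.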

Escherichia coli = test: Antibacterial activity against Escherichia coli ATCC 25922 after 24 hrs by broth dilution method; assay type: functional; settings: ATCC 25922, 24 h; summary of the method: as §1
Candida albicans = test: Antifungal activity against Candida albicans ATCC 10231 after 24 hrs by broth dilution method; assay type: functional; settings: ATCC 10231, 24 h; summary of the method: as §1
A549 = test: Cytotoxicity against human A549 cells after 96 hrs by MTT assay; assay type: functional, cell-based; settings: A549, 96 h
HepG2 = test: Cytotoxicity against human […] cells after 96 hrs by MTT assay; assay type: functional, cell-based; settings: HepG2, 96 h
HeLa = test: Cytotoxicity against human HeLa cells after 96 hrs by MTT assay; assay type: functional, cell-based

Row | SMILES | MIC (Staphylococcus aureus) | MIC (Enterococcus faecalis) | MIC (Bacillus subtilis) | MIC [1] | MIC [2] | MIC (Pseudomonas aeruginosa) | MIC (Morganella morganii) | MIC (Escherichia coli) | MIC (Candida albicans) | IC50 (A549) | IC50 (HepG2) | IC50 (HeLa)
1 | CC(=O)N[C@@H](CCCN)CC(=O)N[C@@H]1[C@H](O)[C@@H](O)[C@@H](COC(N)=O)O[C@H]1/N=C1\N[C@@H]2[C@H](O)CNC(=O)[C@H]2N1 | > 128 µg/mL | > 128 µg/mL | > 128 µg/mL | > 128 µg/mL | > 128 µg/mL | > 128 µg/mL | > 128 µg/mL | > 128 µg/mL | > 128 µg/mL | > 10 µM | > 10 µM | > 10 µM
2 | CC(=O)N[C@@H](CCCN)CC(=O)N[C@@H]1[C@H](O)[C@@H](O)[C@@H](COC(N)=O)O[C@H]1/N=C1\N[C@H]([C@H](O)CN)[C@@H](C(=O)O)N1 | > 128 µg/mL | > 128 µg/mL | > 128 µg/mL | > 128 µg/mL | > 128 µg/mL | > 128 µg/mL | > 128 µg/mL | > 128 µg/mL | > 128 µg/mL | > 10 µM | > 10 µM | > 10 µM
3 | CC(=O)N[C@@H](CCCN)CC(=O)N[C@@H]1[C@H](O)[C@@H](O)[C@@H](COC(N)=O)O[C@H]1/N=C1\N[C@@H]2[C@H](O)CNC(=O)[C@@H]2N1 | > 128 µg/mL | > 128 µg/mL | > 128 µg/mL | > 128 µg/mL | > 128 µg/mL | > 128 µg/mL | > 128 µg/mL | > 128 µg/mL | > 128 µg/mL | > 10 µM | > 10 µM | > 10 µM
4 | CC(=O)N[C@@H](CCCN)CC(=O)N[C@@H]1[C@H](O)[C@@H](O)[C@@H](COC(N)=O)O[C@@H]1/N=C1\N[C@@H]2[C@H](O)CNC(=O)[C@H]2N1 | > 128 µg/mL | > 128 µg/mL | > 128 µg/mL | > 128 µg/mL | > 128 µg/mL | > 128 µg/mL | > 128 µg/mL | > 128 µg/mL | > 128 µg/mL | > 10 µM | > 10 µM | > 10 µM
5 | NCCC[C@H](N)CC(=O)NCCC[C@H](N)CC(=O)N[C@@H]1[C@H](O)[C@@H](O)[C@@H](COC(N)=O)O[C@H]1/N=C1\N[C@@H]2[C@H](O)CNC(=O)[C@H]2N1 | > 128 µg/mL | > 128 µg/mL | 16 µg/mL (≈ 25.4 µM) | 64 µg/mL (≈ 101 µM) | > 128 µg/mL | > 128 µg/mL | > 128 µg/mL | > 128 µg/mL | 32 µg/mL (≈ 50.7 µM) | > 10 µM | > 10 µM | > 10 µM
6 | CC(=O)N[C@@H](CCCNC(=O)C[C@@H](N)CCCNC(=O)C[C@@H](N)CCCN)CC(=O)N[C@@H]1[C@H](O)[C@@H](OC(N)=O)[C@@H](CO)O[C@H]1NC1=N[C@@H]2C(=O)NC[C@@H](O)[C@H]2N1 | > 128 µg/mL | > 128 µg/mL | > 128 µg/mL | > 128 µg/mL | > 128 µg/mL | > 128 µg/mL | > 128 µg/mL | > 128 µg/mL | > 128 µg/mL | > 10 µM | > 10 µM | > 10 µM
7 | CC(=O)N[C@@H](CCCNC(=O)C[C@@H](N)CCCN)CC(=O)N[C@@H]1[C@H](O)[C@@H](OC(N)=O)[C@@H](CO)O[C@H]1/N=C1\N[C@@H]2[C@H](O)CNC(=O)[C@H]2N1 | > 128 µg/mL | > 128 µg/mL | > 128 µg/mL | > 128 µg/mL | > 128 µg/mL | > 128 µg/mL | > 128 µg/mL | > 128 µg/mL | > 128 µg/mL | > 10 µM | > 10 µM | > 10 µM
8 | C[C@H]1COc2c(N3CCN(C)CC3)c(F)cc3c(=O)c(C(=O)O)cn1c23.C[C@H]1COc2c(N3CCN(C)CC3)c(F)cc3c(=O)c(C(=O)O)cn1c23.O [LEVOFLOXACIN] | 0.12 µg/mL | 0.5 µg/mL | 0.12 µg/mL | 1 µg/mL | 0.5 µg/mL | 0.25 µg/mL | 16 µg/mL | – | > 128 µg/mL | – | – | –
9 | NCCC[C@H](N)CC(=O)NCCC[C@H](N)CC(=O)N[C@@H]1[C@H](O)[C@@H](OC(N)=O)[C@@H](CO)O[C@H]1NC1=N[C@@H]2C(=O)NC[C@@H](O)[C@H]2N1 [STREPTOTHRICIN E] | 4 µg/mL (≈ 6.34 µM) | 64 µg/mL (≈ 101 µM) | 1 µg/mL (≈ 1.59 µM) | 4 µg/mL (≈ 6.34 µM) | 16 µg/mL (≈ 25.4 µM) | 64 µg/mL (≈ 101 µM) | 4 µg/mL (≈ 6.34 µM) | 16 µg/mL (≈ 25.4 µM) | 1 µg/mL (≈ 1.59 µM) | > 10 µM | > 10 µM | > 10 µM
